{
  "source": "ChEMBL document CHEMBL1152278",
  "about": "“Discovery of ligands for a novel target, the human telomerase RNA, based on flexible-target virtual screening and NMR” (J Med Chem, 2008)",
  "data": [
    {"assay": "Binding affinity to human telomerase P2b RNA by […]", "outline": "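hTR-P2b RNA made by in vitro T7 polymerase transcription from a synthetic DNA template. Titration was at 50 μM RNA in 20 mM sodium phosphate pH 6.7, 50 mM NaCl, 90/10% H₂O/D₂O, 15 °C, with ligand added stepwise. Kd was fitted from 800 MHz imino-proton chemical shifts under a fast-exchange model.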", "units": {"Kd": "µM"}, "values": [
      {"smiles": "O=C(c1ccc(O)cc1)c1ccc(O)cc1", "Kd": 1500},
      {"smiles": "Nc1ccc(NC(=O)c2ccc(N)cc2)cc1", "Kd": 180},
      {"smiles": "C[n+]1ccc(Nc2ccc(NC(=O)c3ccc(N)cc3)cc2)cc1", "Kd": 1100},
      {"smiles": "CCN(CC)Cc1cc(Nc2c3ccccc3nc3c4ccccc4n(C)c23)ccc1O", "Kd": 84},
      {"smiles": "OCCOCCN1CCN(CCCN2c3ccccc3Sc3ccc(C(F)(F)F)cc32)CC1", "Kd": 1100},
      {"smiles": "C[n+]1ccc(Nc2ccc(NC(=O)c3ccc(N)cc3[N+](=O)[O-])cc2)cc1", "Kd": 570},
      {"smiles": "CN(C)CCCN1c2ccccc2[C@H]2C[C@H]2c2ccccc21", "Kd": 1100},
      {"smiles": "N#Cc1ccc2c(c1)N(CCCN1CCN(CCO)CC1)c1ccccc1S2", "Kd": 310},
      {"smiles": "CN1CCN2c3ncccc3Cc3ccccc3C2C1", "note": "(stereo not given) [MIRTAZAPINE]", "Kd": 1500},
      {"smiles": "CN1CCN(CCCN2c3ccccc3Sc3ccc(S(=O)(=O)N(C)C)cc32)CC1", "note": "[THIOPROPERAZINE]", "Kd": 450}
    ]}
  ]
}
